Test results published in ChEMBL document CHEMBL1146201, “Comparison of a SYBR green I-based assay with a histidine-rich protein II enzyme-linked immunosorbent assay for in vitro antimalarial drug efficacy testing and application to clinical isolates” (Antimicrob Agents Chemother, 2007).
Where a name gives a salt, the structure may show the parent alone.

Columns and labels:
Type in all cases: functional, organism-based
[1] = test system: Plasmodium falciparum; assay: Growth inhibition after 72 hrs of Plasmodium falciparum W2 by SYBR green I assay; conditions: W2, 72 h
How it was run: (§1)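 Cultures were set up as for the ELISA arm: 0.5% parasitemia, 2% hematocrit, 72 h at 37°C, 5% O2/5% CO2/90% N2, twofold drug dilutions in duplicate. Plates were frozen at −80°C and thawed 2 h. 100 μl culture was mixed with an equal volume of SYBR green I in lysis buffer (Tris 20 mM pH 7.5, EDTA, saponin, Triton X-100), then held 1 h at RT. Fluorescence was read at 485/535 nm, with an uninfected-RBC background control. IC50/IC90 were derived by nonlinear fitting.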

[2] = test system: Plasmodium falciparum; assay: Growth inhibition after 72 hrs of Plasmodium falciparum W2 by HRPII ELISA; conditions: W2, 72 h
How it was run: (§2)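 Ring-stage cultures (≥70% rings) diluted to 0.5% parasitemia, 2% hematocrit, in RPMI with Albumax I or 10% human serum. Incubated 72 h at 37°C under 5% O2/5% CO2/90% N2 in plates predosed in duplicate with twofold dilutions (chloroquine 3.8–242 nM, quinine 10.8–346 nM, mefloquine 1.1–37.7 nM). Plates were then frozen and thawed. Lysate was assayed by HRPII capture ELISA (IgM capture, HRP detector), A450. IC50/IC90 were derived by nonlinear fitting.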

[3] = test system: Plasmodium falciparum; assay: Growth inhibition after 72 hrs of Plasmodium falciparum 3D7 by SYBR green assay; conditions: 3D7, 72 h; how it was run: as §1
[4] = test system: Plasmodium falciparum; assay: Growth inhibition after 72 hrs of Plasmodium falciparum D6 by HRPII ELISA; conditions: D6, 72 h; how it was run: as §2
[5] = test system: Plasmodium falciparum; assay: Growth inhibition after 72 hrs of Plasmodium falciparum 3D7 by HRPII ELISA; conditions: 3D7, 72 h; how it was run: as §2
[6] = test system: Plasmodium falciparum; assay: Growth inhibition after 72 hrs of Plasmodium falciparum D6 by SYBR green I assay; conditions: D6, 72 h; how it was run: as §1

Row | SMILES | IC50 [1] | IC90 ([1]; read-out: IC90) | IC50 [2] | IC90 [2] | IC50 [3] | IC90 [3] | IC50 [4] | IC90 [4] | IC50 [5] | IC90 [5] | IC50 [6] | IC90 [6] | IC90 [1]
1 | C=CC1CN2CC[C@H]1C[C@H]2[C@H](O)c1ccnc2ccc(OC)cc12 (single isomer, unassigned) [QUININE HYDROCHLORIDE] | 0.0222 µM | 0.116 µM | 0.0151 µM | 0.128 µM | 0.0069 µM | 0.0637 µM | 0.0067 µM | 0.0132 µM | 0.0059 µM | 0.0426 µM | 0.0066 µM | 0.0124 µM | –
2 | CCN(CC)CCCC(C)Nc1ccnc2cc(Cl)ccc12 (configuration not stated) [CHLOROQUINE PHOSPHATE] | – | – | – | 0.129 µM | – | 0.0264 µM | – | 0.0158 µM | – | 0.0332 µM | – | 0.0161 µM | 0.125 µM
3 | O[C@@H](c1cc(C(F)(F)F)nc2c(C(F)(F)F)cccc12)[C@H]1CCCCN1 [MEFLOQUINE HYDROCHLORIDE] | – | 0.0122 µM | 0.0019 µM | 0.008 µM | 0.0094 µM | 0.0298 µM | – | – | 0.0084 µM | 0.0256 µM | 0.0064 µM | 0.0233 µM | –
